The test system of data set [1] is Candida albicans. The experiment in a line: Synergistic antifungal activity against Candida albicans ATCC 90028 at 40 ug/ml after 48 hrs in presence of 80 ug/ml fluconazol by checkerboard assay relative to control. In kind it is functional. Put shortly: (§1)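 Checkerboard in C. albicans ATCC 90028, inoculum prepared per CLSI M27-A3 in RPMI. Fluconazole serially diluted 80-1.25 µg/mL across the plate against the partner compound at 80-1.25 µg/mL final. Incubated 48 h at 35°C. Metabolic activity read by XTT reduction at 475 nm (660 nm reference), given as % of the untreated growth control.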

The test system of data set [2] is Candida albicans. The experiment in a line: Antifungal activity against Candida albicans ATCC 90028 at 4 ug/ml after 48 hrs relative to control. It counts as functional. Put shortly: (§2)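 Planktonic broth microdilution per M27-A3 in MOPS-buffered RPMI 1640 (pH 7.0), final inoculum 1.8×10^3 cells/mL, compounds 0.0313–16 µg/mL from 1600 µg/mL stocks in ethanol or DMSO. Incubated at 35°C without agitation; OD405 read at 18 and 48 h. % inhibition was derived from test, sterility (no inoculum) and solvent growth-control wells. Amphotericin B at 0.5 µg/mL served as the 100% control.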

Data set [3] relates to Candida albicans. The experiment in a line: Antifungal activity against Candida albicans ATCC 90028 at 0.125 ug/ml after 18 hrs relative to control. It counts as functional. Put shortly: as §2
The test system of the next data set is Caco-2. The experiment in a line: Cytotoxicity against human Caco2 cells assessed as reduction in cell viability at 16 ug/ml after 18 hrs by XTT assay ralative to control. In kind it is cell-based. The note with it: caco-2, 18 h. Put shortly: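 Caco-2 cells were exposed to compound at 256, 16 or 0.0313 µg/mL for 18 h, then given XTT reagent for 4–6 h. Absorbance was read at 475 nm with a 660 nm reference, and viability and toxicity were expressed as %. CC50 was taken as the concentration giving 50% viability loss. Means ± SD of three independent experiments, samples in duplicate.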

Data set [4] has as its system Candida albicans. The experiment in a line: Synergistic antifungal activity against Candida albicans ATCC 90028 at 5 ug/ml after 48 hrs in presence of 40 ug/ml fluconazol by checkerboard assay relative to control. It counts as functional. In a few lines: as §1
For data set [5], the system named is Candida albicans. The experiment in a line: Antifungal activity against Candida albicans ATCC 90028 at 0.0313 ug/ml after 18 hrs relative to control. It counts as functional.
The subject of data set [6] is Candida albicans. The experiment in a line: Antifungal activity against Candida albicans ATCC 90028 assessed as inhibition of metabolic activity at 5 ug/ml after 48 hrs in presence of 40 ug/ml fluconazol by XTT assay relative to control. It counts as functional. The note with it: values are per cent of control. In a few lines:
(§3)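 Checkerboard against strain ATCC 90028, inoculum per M27-A3: fluconazole 80-1.25 µg/mL on one axis, tetrazole 80-1.25 µg/mL on the other. Plates at 35°C for 48 h, then XTT metabolic reduction read at 475 nm (660 nm reference). Activity is the drop in mean absorbance against untreated growth control. FICs and their summed FIC index are taken at 50% reduction in metabolic activity.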
(Tetrazolium assays rely on reduction of a dye to a coloured formazan, in cell work by metabolically active cells.)

Data set [7] relates to Candida albicans. Briefly: Antifungal activity against Candida albicans ATCC 90028 assessed as metabolic activity at 20 ug/ml after 48 hrs in presence of 40 ug/ml fluconazol by XTT assay relative to control.
Data set [8] relates to Candida albicans. The experiment in a line: Antifungal activity against Candida albicans ATCC 90028 assessed as inhibition of metabolic activity at 10 ug/ml after 48 hrs in presence of 2.5 ug/ml fluconazol by XTT assay relative to control. It counts as functional. The note with it: values are per cent of control. In a few lines:
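C. albicans ATCC 90028 in checkerboard: fluconazole serial dilutions (80-1.25 µg/mL) crossed with tetrazole (80-1.25 µg/mL final), M27-A3 inoculum in RPMI 1640, 35°C for 48 h. Metabolic activity measured by XTT reduction, read at 475 nm (660 nm reference). Activity expressed relative to untreated growth control absorbance.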

In data set [9] the test system is Candida albicans. The experiment in a line: Antifungal activity against Candida albicans ATCC 90028 assessed as inhibition of metabolic activity at 5 ug/ml after 48 hrs in presence of 5 ug/ml fluconazol by XTT assay relative to control. The note with it: ATCC 90028, 48 h, values are per cent of control. It counts as functional. Put shortly:
as §3

Data set [10] has as its system Candida albicans. Briefly: Antifungal activity against Candida albicans ATCC 90028 after 48 hrs in presence of fluconazol by XTT assay. In kind it is functional. The note with it: ATCC 90028, 48 h. Put shortly:
as §3

Data set [11] relates to Candida albicans. Briefly: Synergistic antifungal activity against Candida albicans ATCC 90028 at 20 ug/ml after 48 hrs in presence of 20 ug/ml fluconazol by checkerboard assay relative to control. It counts as functional. The note with it: ATCC 90028, 48 h, read-out: GI. In a few lines: as §1
The subject of data set [12] is Candida albicans. Briefly: Antifungal activity against Candida albicans ATCC 90028 assessed as inhibition of metabolic activity at 5 ug/ml after 48 hrs in presence of 20 ug/ml fluconazol by XTT assay relative to control. In kind it is functional. The settings on record: values are per cent of control. In a few lines:
as §3

The test system of data set [13] is Candida albicans. The experiment in a line: Synergistic antifungal activity against Candida albicans ATCC 90028 at 40 ug/ml after 48 hrs in presence of 40 ug/ml fluconazol by checkerboard assay relative to control. It counts as functional. The note with it: ATCC 90028, 48 h, read-out: GI. In a few lines: as §1
The test system of data set [14] is Candida albicans. Briefly: Antifungal activity against Candida albicans ATCC 90028 assessed as inhibition of metabolic activity at 5 ug/ml after 48 hrs in presence of 80 ug/ml fluconazol by XTT assay relative to control. The settings on record: values are per cent of control. In kind it is functional. In a few lines: as §3
Data set [15] deals with Candida albicans. The experiment in a line: Synergistic antifungal activity against Candida albicans ATCC 90028 at 80 ug/ml after 48 hrs in presence of 5 ug/ml fluconazol by checkerboard assay relative to control. It counts as functional. In a few lines: as §1
Data set [16] has as its system Candida albicans. The experiment in a line: Antifungal activity against Candida albicans ATCC 90028 at 4 ug/ml after 18 hrs relative to control. In kind it is functional. In a few lines: as §2
Data set [17] relates to Candida albicans. Briefly: Synergistic antifungal activity against Candida albicans ATCC 90028 at 2.5 ug/ml after 48 hrs in presence of 1.25 ug/ml fluconazol by checkerboard assay relative to control. In kind it is functional. In a few lines:
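Checkerboard microdilution (M27-A3) on C. albicans ATCC 90028 in RPMI 1640: fluconazole (80-1.25 µg/mL) crossed with tetrazole (80-1.25 µg/mL final), incubated at 35°C for 48 h. Growth by OD405 at 18 and 48 h, endpoint taken as 100% inhibition. FIC index = sum of the two agents' FICs; <1 synergism, >1 antagonism.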

The test system of data set [18] is Candida albicans. The experiment in a line: Antifungal activity against Candida albicans ATCC 90028 assessed as metabolic activity at 80 ug/ml after 48 hrs in presence of 40 ug/ml fluconazol by XTT assay relative to control.
In data set [19] the test system is Candida albicans. The experiment in a line: Fungicidal activity against Candida albicans ATCC 90028 at 16 ug/ml after 48 hrs by M27-A3 microdilution method. It counts as functional. Put shortly:
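After 48 h at 35°C in M27-A3 microdilution plates (compound at 16 µg/mL), 50 µL aliquots from treated and solvent-control wells were diluted 10^4 in PBS and plated on drug-free Sabouraud dextrose agar, then incubated 48 h at 35°C. Reduction R = lg CFU/mL control − lg CFU/mL treated; R ≥ 3 defined as fungicidal.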

Molecules are shown by their SMILES.

The values that follow come from ChEMBL document CHEMBL4145471, “New 1,5 and 2,5-disubstituted tetrazoles-dependent activity towards surface barrier of Candida albicans” (Eur J Med Chem, 2018).

For orientation: residual activity means the activity still measured, relative to the control. A word on the MIC: it is the lowest concentration that inhibits growth of the organism.

Turning to `CCOC(=O)CCn1nnc(-c2ccccc2)n1`, the “growth inhibition (GI)” value in the data set on Candida albicans [1] was determined as 99.58%; in the data set with Candida albicans [4], 99.51%; in the data set with Candida albicans [15], 99.18%; with Candida albicans [17] it was 99.79%. Further, the Activity in the data set with Candida albicans [2] was determined as 99.68%; in the data set with Candida albicans [3], 99.13%; in the data set on Caco-2, 50.46%; with Candida albicans [5] it was 99.34%; with Candida albicans [16], 99.96%; with Candida albicans [19], 0.33 log10CFU/ml. The residual activity in the data set with Candida albicans [6] was found to be 94.92%; in the data set on Candida albicans [8] it was 71.14%; in the data set with Candida albicans [12], 67.66%; in the data set on Candida albicans [14], 71.92%. Besides, the Metabolic activity was determined as 99.65% in the data set on Candida albicans [7] and 97.37% in the data set with Candida albicans [18]. For the same compound, the residual activity at 5 µg/mL with Candida albicans [9] stood at 100%. Also, in the data set on Candida albicans [10], the MIC was 80 µg/mL. Besides, the inhibition of growth at 20 µg/mL in the data set on Candida albicans [11] came out at 99.5%. Moreover, the inhibition of growth at 40 µg/mL with Candida albicans [13] is 99.5%.

Regarding `ClCCCn1nnnc1-c1ccccc1Cl`, the “growth inhibition (GI)” value turned out to be 99.54% with Candida albicans [1], 99.25% in the data set on Candida albicans [4], 99.27% in the data set with Candida albicans [15] and 100% in the data set with Candida albicans [17]. The Activity was 99.41% in the data set with Candida albicans [2]; 100% in the data set with Candida albicans [3]; 25.49% in the data set with Caco-2; 99.51% with Candida albicans [5]; 99.62% in the data set with Candida albicans [16]; 0.18 log10CFU/ml in the data set with Candida albicans [19]. In addition, the residual activity with Candida albicans [6] was found to be 86.34%; in the data set on Candida albicans [8] it was 79.69%; with Candida albicans [12], 73.79%; in the data set on Candida albicans [14], 77.27%. In addition, the Metabolic activity in the data set on Candida albicans [7] is on record as 82.92%; in the data set on Candida albicans [18], 89.73%. Besides, the residual activity at 5 µg/mL with Candida albicans [9] came to 100%. Further, the minimum inhibitory concentration (MIC) in the data set with Candida albicans [10] amounted to 80 µg/mL. Also, in the data set with Candida albicans [11], the inhibition of growth at 20 µg/mL was found to be 99.7%. Besides, in the data set on Candida albicans [13], the inhibition of growth at 40 µg/mL came to 99.4%.

As for `Cc1ccc(-c2nnn(CCCN3CCOCC3)n2)cc1`, the “growth inhibition (GI)” value was 99.59% in the data set on Candida albicans [1], 99.15% in the data set with Candida albicans [4], 97.8% in the data set on Candida albicans [15] and 98.95% in the data set with Candida albicans [17]. The Activity is listed as 99.45% in the data set with Candida albicans [2]; 99.57% in the data set with Candida albicans [3]; 27.73% in the data set on Caco-2; 99.87% with Candida albicans [5]; 99.75% with Candida albicans [16]; 0.56 log10CFU/ml in the data set with Candida albicans [19]. Further, the residual activity in the data set with Candida albicans [6] stood at 100%; with Candida albicans [8] it was 100%; with Candida albicans [12], 93.31%; with Candida albicans [14] it was 88.19%. For the same compound, the Metabolic activity in the data set on Candida albicans [7] came out at 93.5%; in the data set on Candida albicans [18], 100%. In addition, the residual activity at 5 µg/mL in the data set on Candida albicans [9] turned out to be 100%. The MIC in the data set on Candida albicans [10] is 20 µg/mL. In addition, the inhibition of growth at 20 µg/mL in the data set on Candida albicans [11] is 99.1%. Also, the inhibition of growth at 40 µg/mL with Candida albicans [13] was found to be 99.5%.
